Compound activity from PubChem.
A selection: hits, their analogues and other compounds. The true share with any hit is near 1.6%.
TDP2 inh = human TDP2 enzyme inhibitors, primary screen, biochemical, epi absorbance, recombinant enzyme; T5PNP hydrolysis, p-nitrophenol absorbance 415 nm; actives 0.34% (n = 370,000); inhibition, % at 12.8 µM; Tyrosyl-DNA phosphodiesterase 2 (Homo sapiens), O95551;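 active = inhibition above the mean of all tested compounds plus 3 SD, set per campaign, cut at about 25% in these data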;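 also: 0% = DMSO with enzyme and 100% = buffer with substrate but no TDP2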
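Incubation: 2 h at 37 °C; Test system: recombinant human TDP2; Quantity: enzyme 120 nM; Read-out basis: percent inhibition; Medium: 50 mM Tris-HCl pH 7.5 with Mg2+, KCl, DTT, BSA; Repeats: single replicate; Compound: 12.8 µM single point, 1% DMSO; Signal: epi absorbance; Reagent: 5 mM T5PNP chromogenic substrate; Benchmarks: no-enzyme high, DMSO-plus-enzyme low.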
UCH37 DUB inh = inhibitors of human UCH37 deubiquitinase, primary screen, biochemical, Ub-AMC cleavage, fluorescence | Ubiquitin carboxyl-terminal hydrolase isozyme L5 (Homo sapiens), Q9Y5K5 | purified proteasome/UCH37 | inhibition, % (no concentration beside the values) | actives 0.33% (n = 330,000);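 active = mean inhibition over replicate wells above about 20%, limit read from the data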;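 also: 0% = compound-free wells with enzyme and 100% = wells lacking proteasome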
Target sequence (Q9Y5K5 whole entry, looked up): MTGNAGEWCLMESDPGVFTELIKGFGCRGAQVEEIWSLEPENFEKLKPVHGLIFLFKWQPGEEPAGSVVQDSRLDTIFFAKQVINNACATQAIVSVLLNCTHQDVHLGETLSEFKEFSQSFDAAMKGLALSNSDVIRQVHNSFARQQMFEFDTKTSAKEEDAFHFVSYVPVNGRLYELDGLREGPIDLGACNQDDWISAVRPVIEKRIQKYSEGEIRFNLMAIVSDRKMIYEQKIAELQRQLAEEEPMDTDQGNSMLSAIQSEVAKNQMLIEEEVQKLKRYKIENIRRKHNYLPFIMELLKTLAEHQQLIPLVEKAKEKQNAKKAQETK
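Schedule: 30 min plus 25 min, room temperature / Material: human UCH37 within purified proteasomes / Technique: AMC fluorescence intensity at 355/460 nm / Buffer or medium: pH 7.4 Tris-HCl (50 mM) with ovalbumin, ATP-MgCl2, DTT / Controls: wells without proteasome as full block, compound-free enzyme plus substrate as uninhibited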
HKDC1 inhibitor = HKDC1 hexokinase inhibitors, primary screen, biochemical, fluorescence, uHTS. recombinant HKDC1, G6PDH/diaphorase resazurin coupled fluorescence. inhibition, % at 20 µM. actives 0.16% (n = 340,000). AID 493160, 2011;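 active = inhibition above about 35% when tested at 20 µM, limit read from the data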;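 also: plate controls were DMSO wells with enzyme for no effect and DMSO wells lacking enzyme for full effect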
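Assay system: in-house recombinant HK5 (HKDC1) enzyme. Input: HKDC1 at 5 µg/mL. Medium: Tris pH 8.0 buffer with MgCl2, Tween-20, BSA, BME. Dosing: single 20 µM dose. Schedule: 90 min reaction incubation at room temperature, dark. Signal: resazurin-to-resorufin fluorescence via G6PDH and diaphorase coupling, 525/613 nm. Controls: DMSO-enzyme wells negative, buffer-substituted wells positive.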
GSTO1 inh = inhibitors of recombinant GSTO1, primary screen, counter-screen for RBBP9 inhibitor project, biochemical, fluorescence polarization; activity-based probe fluorescence polarization; inhibition, % at 5.96 µM; actives 1.1% (n = 300,000);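 active = inhibition above the campaign mean inhibition plus 3 SD, cut at about 35% in these data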;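 also: 0% = GSTO1-1 with DMSO and 100% = wells lacking GSTO1-1 enzyme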
Target sequence (P78417 whole entry, looked up): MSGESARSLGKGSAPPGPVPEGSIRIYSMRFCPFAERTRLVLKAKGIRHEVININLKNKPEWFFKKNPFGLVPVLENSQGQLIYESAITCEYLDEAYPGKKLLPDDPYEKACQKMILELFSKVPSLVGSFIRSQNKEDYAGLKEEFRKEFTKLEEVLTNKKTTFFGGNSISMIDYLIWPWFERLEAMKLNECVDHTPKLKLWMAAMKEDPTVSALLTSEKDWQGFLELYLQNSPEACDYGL
PAD4 inh = human PAD4 inhibitors, primary screen, biochemical, fluorescence polarization, 1536-well format. actives 0.41% (n = 330,000). AID 485272, 2010. recombinant PAD4, RCA probe fluorescence polarization. Protein-arginine deiminase type-4 (Homo sapiens), Q9UM07. inhibition, % at 6.36 µM;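 active = percent inhibition above a cutoff equal to the mean of all tested compounds plus 3 SD, cut at about 15% in these data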;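 also: 0% = PAD4 with RCA probe and DMSO and 100% = probe without PAD4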
Fh CTSL1 inh = Fasciola hepatica cathepsin L1 inhibitors, primary screen, counter-screen for PFM18AAP inhibitor project, biochemical, QFRET, fluorogenic peptide substrate. recombinant F. hepatica cathepsin L1, Z-Leu-Arg-MCA fluorescence. inhibition, % at 5.96 µM. actives 0.49% (n = 300,000);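 active = inhibition above the mean of all tested compounds plus 3 SD, set per screening campaign, cut at about 17% in these data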;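 also: 0% = plate median of test compound wells and 100% = 1 µM Z-Phe-Ala-diazomethylketone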
PAD4 FP conf = human PAD4 inhibitors, confirmation, biochemical, fluorescence polarization. actives 28% (n = 1,200). AID 488796, 2010. recombinant PAD4, RCA probe fluorescence polarization. inhibition, % at 6.36 µM. shares compounds with PAD4 inh;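 active = mean inhibition across replicates above the hit cutoff set by the earlier primary screen, cut at about 15% in these data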;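 also: inhibitors block active-site labeling by the probe so polarization falls; 0% = PAD4 with probe and DMSO and 100% = probe without PAD4 enzyme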
Starred values were filed as active, the others as inactive; . = no result given.

SMILES	TDP2 inh	UCH37 DUB inh	HKDC1 inhibitor	GSTO1 inh	PAD4 inh	Fh CTSL1 inh	PAD4 FP conf
CC(=O)Nc1ccc(S(=O)(=O)NCc2ccc3c(c2)cc(C)n3C)cc1	-7.7	5.2	7.4	1.1	16.3*	0.7	7.4
C[n+]1c(/C=C/c2ccc(O)cc2)ccc2ccccc21	-9.3	16.0	3.2	-7.6	3.0	0.8	.
Nc1ccc(N2CCN(CCCCN3C(=O)C4CCCN4C3=O)CC2)cc1 (centres undefined)	15.0	5.2	15.2	9.7	65.5*	0.6	7.7
CC(=O)N(Cc1cc(=O)[nH]c2ccccc12)c1cccc(C)c1	-10.7	-2.3	-28.9	2.9	53.0*	-0.7	44.3*
CCC1(C)Cc2c(sc3nc(SC)[nH]c(=S)c23)CO1 (centres undefined)	.	1.1	0.1	-9.4	35.7*	2.3	27.0*
Cc1cccc2c1NC(=O)C2=O	4.9	1.8	9.9	.	.	.	.
Cn1c(SCC(=O)N/N=C/C=C/c2ccco2)nc2ccccc21	3.0	.	-0.2	7.7	51.7*	1.1	2.0
Cc1[nH]c2ccccc2c1C=NNc1nc(Nc2ccccc2)nc(N2CCOCC2)n1	.	2.4	.	.	.	.	.
O=C(NN=Cc1ccccc1C(=O)O)C(=O)N1CCCCC1	.	3.5	.	.	.	.	.
Cc1cc(C(=O)NN=C/C=C/c2ccccc2)c(C)o1	.	10.5	.	.	.	.	.
CC1CCC(C(=O)NC(C(=O)NCCCN2CCOCC2)C(C)C)CC1 (centres undefined)	2.5	2.5	7.2	15.1	1.7	11.8	.
CC(=NNC(=O)c1ccccc1O)c1ccc(NC(=O)Cc2ccccc2)cc1	.	-25.4	.	.	.	.	.
CC(=NNC(=O)CNC(=O)c1ccncc1)c1ccc(Cl)cc1	.	2.5	.	.	.	.	.
CCCC(=O)N(Cc1cc(=O)[nH]c2ccccc12)c1ccccc1C	3.3	0.5	-3.5	-2.6	15.0*	-2.7	16.8*
CN1/C(=C\C=C2/SC(=S)NC2=O)C(C)(C)c2ccccc21	1.5	8.4	-1.6	-230.7	-156.2	2.8	.
Cn1c(SCC(=O)NN=Cc2ccco2)nc2ccccc21	.	0.8	.	.	.	.	.
O=C(CSCc1ccc(Cl)cc1)NN=Cc1ccc(Cl)cc1Cl	.	4.7	.	.	.	.	.
Nc1ccc(N=Nc2ccccc2)c2ccccc12	-7.3	1.1	-2.5	4.5	-0.2	3.4	.
O=C(Nc1ccc(Nc2ccccc2)cc1)c1ccccc1	-9.4	6.4	2.6	3.4	46.5*	-0.8	-0.1
Clc1ccc(C[n+]2csc3ccccc32)cc1	12.7	5.8	-14.9	-4.4	19.1*	-7.0	33.7*
O=C1CCN(CCc2ccccc2)CCN1[C@H](CSc1ccc(Br)cc1)c1ccccc1	-1.1	-2.5	2.0	-2.6	-0.5	-1.3	.
CCC(=O)N(Cc1cc(=O)[nH]c2ccccc12)c1ccc(C)cc1	-21.9	2.3	-6.6	-17.5	15.4*	1.3	0.1
CCCC(=O)N(Cc1cc(=O)[nH]c2ccccc12)c1cccc(C)c1	5.2	1.1	-4.2	-4.8	22.0*	1.5	48.9*
CC(=NNC(=S)NCCc1ccccc1)c1ccc(C#N)cc1	.	2.5	.	.	.	.	.
Cc1ccc(CS(=O)(=O)c2ncc(Cl)c(C(=O)Nc3nnc(C(C)C)s3)n2)cc1	0.9	.	10.1	-7.8	94.7*	1.1	2.1
SMILES	TDP2 inh	UCH37 DUB inh	HKDC1 inhibitor	GSTO1 inh	PAD4 inh	Fh CTSL1 inh	PAD4 FP conf
COc1cccc(N2CCN(C(=O)c3cn(Cc4ccccc4)nc3-c3cccnc3)CC2)c1	2.3	-0.1	1.6	.	20.9*	.	-0.1
O=C(O)CCC(=O)c1ccc(-c2ccccc2)cc1	0.5	-5.5	-0.5	-0.5	172.2*	1.6	15.9*
COc1ccc(OCCCC(=O)N2CCN(S(=O)(=O)c3cccc(F)c3)CC2)cc1	3.2	2.3	5.2	3.3	32.9*	1.3	-8.5
OC(CN1CCN(Cc2ccc3c(c2)OCO3)CC1)c1c[nH]c2ccccc12 (centres undefined)	-6.0	.	-6.4	.	.	.	.
CCN=c1scc(C)n1N=Cc1cc(Br)c(O)c(Br)c1	.	-7.0	.	.	.	.	.
O=C1CCCC(O)=C1N=Nc1c(Cl)cc(C(F)(F)F)cc1Cl	-3.7	10.7	0.6	8.3	85.4*	0.3	-0.4
Fc1ccc(C[n+]2csc3ccccc32)cc1	8.5	.	-2.5	9.4	20.8*	-0.2	33.8*
Clc1nssc1=Nc1ccc(Br)cc1	-8.9	3.7	-14.4	.	.	.	.
Nc1nnc(CC(=O)NN=Cc2ccc([N+](=O)[O-])cc2)s1	.	8.0	.	.	.	.	.
CC(=O)c1cccc(NC(=S)NC2CCCCC2)c1	1.4	3.7	4.8	24.4	33.1*	2.4	6.7
O=C(NN=C1CCc2ccccc21)c1ccccc1O	.	13.5	.	.	.	.	.
COc1cccc(C=NNC(=O)c2cccc3ccccc23)c1	.	-2.1	.	.	.	.	.
O=C1/C(=C/C=C/c2ccco2)SC(=S)N1NS(=O)(=O)c1ccccc1	22.0	19.5	29.3	-3.2	64.7*	11.8	2.8
O=C(O)c1ccc(NN=Cc2cccc(F)c2)cc1	.	17.1	.	.	.	.	.
Cn1ncc2nc[nH]c(=O)c21	-0.8	1.1	-4.2	4.4	19.4*	0.3	5.6
CC(=O)[C@@H]1[C@@H]2C(=O)N(c3ccc(F)c(Cl)c3)C(=O)[C@@H]2C2c3ccccc3C=CN21 (some centres undefined)	6.2	.	.	10.2	-18.4	2.2	.
CN(C(=S)NC(=O)C12CC3CC(CC(C3)C1)C2)c1ccc(O)cc1	18.7	-0.5	12.9	.	24.2*	.	1.3
CCOc1ccc(N=C/C=C/c2ccccc2)c(O)c1	6.5	6.0	32.4	54.5*	26.2*	-3.7	-2.2
COC1=C(OC)C(=O)C(CCCCCCCCCCO)=C(C)C1=O	-4.0	.	.	.	.	.	.
CCOc1ccccc1C=NN1CCN(Cc2ccccc2)CC1	.	2.4	.	.	.	.	.
O=C(NC(=S)NC1CCN(Cc2ccccc2)CC1)c1ccc(F)cc1	3.5	2.3	0.1	-6.8	32.8*	-1.1	37.5*
CCN1C(=O)c2cccc3c(N)ccc(c23)C1=O	-2.6	.	8.4	11.2	26.9*	3.8	25.5*
COc1ccc(OC)c(C=Nc2c(-c3ccc(O)c(OC)c3)nc3ccccn23)c1	.	-5.5	.	.	.	.	.
Cc1cc(N)ccc1-n1c(C)ccc1C	12.2	3.0	14.7	81.9*	89.7*	2.7	-1.3
O=C1c2cccc3c(O)ccc(c23)C(=O)N1Cc1ccccc1	-2.8	-0.3	11.6	9.3	40.0*	2.4	50.2*
